Only some compounds are listed: those with a hit (about 0.74% of all), similar ones and a draw of the others.
ASAP1 inh = blocks human ASAP1-stimulated Arf1 GTP hydrolysis; 360,000 compounds, 0.19% hits; GDP FP detection; Q9ULH1; inhibition, % at 16.5 µM; in the data active means inhibition above about 25%;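 further: 0% = vehicle with enzyme and substrate and 100% = no enzyme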
Target sequence (Q9ULH1 325-724 limits assumed): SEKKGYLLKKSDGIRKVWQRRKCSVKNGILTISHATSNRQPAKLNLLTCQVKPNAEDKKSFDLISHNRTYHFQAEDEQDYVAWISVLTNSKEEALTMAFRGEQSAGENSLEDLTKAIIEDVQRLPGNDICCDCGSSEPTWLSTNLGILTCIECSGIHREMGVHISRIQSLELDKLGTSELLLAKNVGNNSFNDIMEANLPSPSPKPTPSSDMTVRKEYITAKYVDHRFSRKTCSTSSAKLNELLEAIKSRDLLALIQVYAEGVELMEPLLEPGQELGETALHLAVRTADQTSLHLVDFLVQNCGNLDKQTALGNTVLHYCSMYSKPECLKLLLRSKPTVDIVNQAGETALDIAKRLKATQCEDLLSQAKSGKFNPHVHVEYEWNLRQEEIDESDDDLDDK
Tn7 DDE FP = disrupts Tn7 cyclic peptide binding to fibrin D-Dimer-E complex; P02675; FP displacement of FITC-Tn7 peptide from fibrin DD(E); 0% = median of compound wells per plate; inhibition, % at 8.3 µM; 370,000 compounds, 0.13% hits;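 active means inhibition above the mean of compounds falling within the control limits plus 3 SD of them, cut at about 14% in these data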;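 further: 0% = plate median of compound wells and 100% = 10 µM Aha-Tn7 peptide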
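system = human fibrin DD(E) protein | quantity = DD(E) 2 µM final | medium = Tris/NaCl/CaCl2 buffer, pH 7.8 | also added = labelled Tn7 tracer, 0.1 µM | compound dosing = single point at 8.3 µM | timing = compound with protein 10 min, then 3 h after probe, room temperature | signal = FP measurement | benchmarks = Aha-Tn7 high control | repeats = one replicate per compound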
DDE Tn6 FP inh = inhibitors of Tn6 peptide binding to human fibrin DD(E). inhibition, % at 8.3 µM. AID 720509. 370,000 compounds, 0.21% hits. Fibrin DD(E) TRITC-Tn6 fluorescence polarization displacement;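 active means inhibition above a per-campaign cutoff: mean of compounds within control limits plus 3 SD, cut at about 15% in these data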;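 further: 0% = median of all compound wells on the plate and 100% = blocking peptide control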
ARFGAP1 inh = inhibitors of rat ARFGAP1 | Q62848 | Arfgap1-stimulated ARF1 GTP hydrolysis, GDP FP detection | inhibition, % at 16.5 µM | 360,000 compounds, 0.26% hits | AID 651572;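 active means inhibition above a per-plate limit, mean inhibition of low control wells plus 3 SD, cut at about 25% in these data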;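 further: 0% = DMSO wells with enzyme and 100% = wells lacking Arfgap1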
Target sequence (Q62848 1-136 limits assumed): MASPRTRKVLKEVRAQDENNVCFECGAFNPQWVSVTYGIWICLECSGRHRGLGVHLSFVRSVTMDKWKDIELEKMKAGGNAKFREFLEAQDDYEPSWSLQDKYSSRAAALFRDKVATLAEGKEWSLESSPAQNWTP
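System: truncated rat Arfgap1 GAP domain / Benchmarks: high control wells lacking Arfgap1, low control full reaction with DMSO / Times: compound-enzyme preincubation 20 min, reaction 120 min, detection 60 min, 25 °C / Repeats: one replicate per compound / Also added: human ARF1(Δ1-17)-GTP substrate / Measured by: Tracer-displacement fluorescence polarization with EDTA stop, 620/688 nm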
ARFGAP1 inh conf = rat ARFGAP1 inhibition, confirmed | shares compounds with ARFGAP1 inh | ARFGAP1-stimulated ARF1 GTP hydrolysis, GDP tracer FP | inhibition, % at 16.5 µM | 890 compounds, 30% hits;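 active means average inhibition over triplicates above the hit cutoff set in the earlier primary screen, cut at about 25% in these data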;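 further: 0% = Arfgap1 plus ARF1-GTP with DMSO and 100% = wells lacking Arfgap1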
The depositor's hits bear a star.

Cc1cc(C)c2c(=N)c3ccccc3n(CCCCCCCCn3c4ccccc4c(=N)c4c(C)cc(C)nc43)c2n1 was read as ASAP1 inh 9, Tn7 DDE FP 1, DDE Tn6 FP inh -12, ARFGAP1 inh 26* and ARFGAP1 inh conf -1.
Screening COc1cc(O)c(CC=C(C)C)c(O)c1C(=O)CCc1ccc(O)cc1 returned ASAP1 inh 16, Tn7 DDE FP -4, DDE Tn6 FP inh 1, ARFGAP1 inh 29* and ARFGAP1 inh conf 29*.
For Cc1ccc(-c2cc(NC(=O)Cc3c(C)[nH]c4ccccc34)ccc2Nc2cccnc2)cc1 the results were ASAP1 inh 0, Tn7 DDE FP 0, DDE Tn6 FP inh 6 and ARFGAP1 inh 3.
`CC(C)c1nc(N(C)S(C)(=O)=O)nc(-c2ccc(F)cc2)c1/C=C/[C@H](O)C[C@@H](O)CC(=O)O` gave Tn7 DDE FP 4 and DDE Tn6 FP inh -5.
Screening OC[C@@H]1CN(Cc2ccc(F)cc2)C[C@H](n2cnc3c(Nc4ccccc4)ncnc32)O1 returned ASAP1 inh -2, Tn7 DDE FP 2, DDE Tn6 FP inh 9, ARFGAP1 inh 38* and ARFGAP1 inh conf 1.
COc1ccc(-c2c(-c3ccccc3OC)sc3ccccc23)cc1F was read as ASAP1 inh -7, Tn7 DDE FP 2, DDE Tn6 FP inh 0 and ARFGAP1 inh -15.
Nc1cccc(C(=O)Nc2ccc3nc(-c4cccnc4)[nH]c3c2)c1 was read as ASAP1 inh 8, Tn7 DDE FP -7, DDE Tn6 FP inh 0, ARFGAP1 inh 29* and ARFGAP1 inh conf 8.
`NS(=O)(=O)c1ccc(NC(=O)Cc2cccs2)cc1` gave ASAP1 inh -3, Tn7 DDE FP -8, DDE Tn6 FP inh -1 and ARFGAP1 inh 11.
O=[N+]([O-])c1ccc(N/N=C2\CC3CC=CC23)cc1 (centres undefined) was read as ASAP1 inh 7, Tn7 DDE FP 0, DDE Tn6 FP inh -8, ARFGAP1 inh 28* and ARFGAP1 inh conf 3.
Screening Cc1cc2[nH]c(=O)c(=O)[nH]c2cc1S(=O)(=O)N1CCC(C)CC1 returned ASAP1 inh -4, Tn7 DDE FP -4, DDE Tn6 FP inh 1, ARFGAP1 inh 32* and ARFGAP1 inh conf 8.
Screening O=C(NCc1ccccc1)C(c1ccc(-c2ccccc2)cc1)n1c(=O)c(-c2cc3ccccc3[nH]2)nc2ccccc21 (centres undefined) returned ASAP1 inh 6, Tn7 DDE FP -5, DDE Tn6 FP inh 5 and ARFGAP1 inh 5.
`O=C(C(=O)N1CCN(C(=O)C2CCCC2)CC1)c1cccc(C(F)(F)F)c1` gave ASAP1 inh 12, Tn7 DDE FP -4, DDE Tn6 FP inh 4 and ARFGAP1 inh -1.
For CN(C(=O)c1cccc(NC(=O)Cc2cccc(NC(=O)C3CCN(C(=O)C4CCC4)CC3)c2)c1)C1CC1 the results were ASAP1 inh -11, Tn7 DDE FP -8, DDE Tn6 FP inh 0 and ARFGAP1 inh 9.
For O=C(CNS(=O)(=O)c1ccc(Br)cc1)N1CCN(c2ccc(F)cc2)CC1 the results were ASAP1 inh 9, Tn7 DDE FP -3, DDE Tn6 FP inh -8, ARFGAP1 inh 28* and ARFGAP1 inh conf 3.
For CCCCNS(=O)(=O)c1ccc2nc(SCC(N)=O)[nH]c2c1 the results were ASAP1 inh -1, Tn7 DDE FP 1, DDE Tn6 FP inh -5 and ARFGAP1 inh 6.
O=C1c2ccccc2C(=O)c2c1cccc2N1CCCC1 was read as ASAP1 inh 0, Tn7 DDE FP -3, DDE Tn6 FP inh 4 and ARFGAP1 inh -1.
Screening COc1ccc(OC)c(C2C(C(=O)Nc3nc4ccccc4s3)=C(C)NC3=C2C(=O)CCC3)c1 (centres undefined) returned ASAP1 inh 18, Tn7 DDE FP 0, DDE Tn6 FP inh -1, ARFGAP1 inh 25* and ARFGAP1 inh conf 22.
COC(=O)[C@]12C[C@H](CC(=O)NCc3ccc(C)o3)C(=O)N(CCC3=CCCCC3)C1=C[C@H](C1CCCC1)O[C@@H]2C was read as Tn7 DDE FP -7 and DDE Tn6 FP inh -6.
`O=C(N/N=C/c1cccc([N+](=O)[O-])c1)c1ccc(COc2ccccc2-c2ccccc2)cc1` gave ASAP1 inh 8, Tn7 DDE FP 14, DDE Tn6 FP inh -2, ARFGAP1 inh 35* and ARFGAP1 inh conf 2.
For CCOC(=O)C(C)(C)N(Cc1cccc(C)c1)S(=O)(=O)c1cccc([N+](=O)[O-])c1 the results were ASAP1 inh -11, Tn7 DDE FP -4, DDE Tn6 FP inh -5, ARFGAP1 inh 35* and ARFGAP1 inh conf 1.
COc1nnc(-c2ccc(N3CCOCC3)c(NC(=O)c3ccccc3)c2)c2ccccc12 was read as ASAP1 inh 1, Tn7 DDE FP 1, DDE Tn6 FP inh -10, ARFGAP1 inh 41* and ARFGAP1 inh conf 3.
Screening CCOc1cc(/C=C/C(=O)Nc2ccc(C(=O)NCCN(CC)CC)cc2)ccc1OCC(C)C returned ASAP1 inh 22, Tn7 DDE FP -4, DDE Tn6 FP inh -6, ARFGAP1 inh 28* and ARFGAP1 inh conf 26*.
For CCCOC(=O)c1ccc(Oc2cn[nH]c2-c2ccc(OC)cc2O)cc1 the results were ASAP1 inh 12, Tn7 DDE FP -6, DDE Tn6 FP inh -4, ARFGAP1 inh 30* and ARFGAP1 inh conf 21.
Screening N=C1C(c2nc(-c3ccc(Br)cc3)cs2)=C(O)CN1NC(=O)c1ccc([N+](=O)[O-])cc1 returned ASAP1 inh 21, Tn7 DDE FP 3, DDE Tn6 FP inh -13 and ARFGAP1 inh -5.
Screening Cc1ccc(C)c(N(C(=O)Cn2nnc(-c3cccs3)n2)C(C(=O)NC2CCCC2)c2ccncc2)c1 (centres undefined) returned ASAP1 inh -9, Tn7 DDE FP -4, DDE Tn6 FP inh 2, ARFGAP1 inh 31* and ARFGAP1 inh conf -3.
O=[N+]([O-])c1cccc(/C=C/c2nc3ccc([N+](=O)[O-])cc3[nH]2)c1 was read as ASAP1 inh 7, Tn7 DDE FP 7, DDE Tn6 FP inh -9, ARFGAP1 inh 25* and ARFGAP1 inh conf 26*.
`O=c1c2[nH]cnc2n(-c2ccc(F)cc2)c(=O)n1Cc1ccccc1` gave ASAP1 inh 8, Tn7 DDE FP -2, DDE Tn6 FP inh -5 and ARFGAP1 inh -1.
Screening CN(C)S(=O)(=O)c1ccc(C(=O)N(c2ccccn2)c2ccccn2)cc1 returned ASAP1 inh -13, Tn7 DDE FP -1, DDE Tn6 FP inh -10, ARFGAP1 inh 31* and ARFGAP1 inh conf -1.
Screening NNC(=O)c1ccc(CSc2nc3ccccc3[nH]2)cc1 returned ASAP1 inh 2, Tn7 DDE FP 3, DDE Tn6 FP inh -3 and ARFGAP1 inh -12.
`CSc1ccc(/C=N/NC(=O)c2ccc3nc[nH]c3c2)cc1` gave ASAP1 inh 12, Tn7 DDE FP -6, DDE Tn6 FP inh 0, ARFGAP1 inh 28* and ARFGAP1 inh conf 4.
For COc1ccccc1Cc1c(-c2ccc(F)cc2)nc2ccc(Cl)cn12 the results were ASAP1 inh 12, Tn7 DDE FP -7, DDE Tn6 FP inh 5 and ARFGAP1 inh 4.

Bioassay records: PubChem BioAssay, The Scripps Research Institute Molecular Screening Center
